Assay [1] concerns demethylated form of PP2A. Nature of the assay: PP2A methylation state in untransfected HEK 293T cells. Format: cell-based, human. The following applies: 1 hour, basal PME-1. The procedure, abridged: (§1)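 Compound or DMSO added to the medium of HEK 293T cells at 37 °C. Total sonicated cell extract diluted to 2 mg/mL in PBS, run on reducing 10% SDS-PAGE, and immunoblotted with demethylated-specific (4b7), methylated-specific (2A10) and total PP2A antibodies plus α-tubulin. Bands quantified by fluorescence imaging. Mean ± SEM, n = 3; compared with DMSO-treated cells.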

Assay [2] deals with T1, PME-1 (Homo sapiens, UniProt Q9Y570).
T1 sequence (Q9Y570 2-386 limits assumed): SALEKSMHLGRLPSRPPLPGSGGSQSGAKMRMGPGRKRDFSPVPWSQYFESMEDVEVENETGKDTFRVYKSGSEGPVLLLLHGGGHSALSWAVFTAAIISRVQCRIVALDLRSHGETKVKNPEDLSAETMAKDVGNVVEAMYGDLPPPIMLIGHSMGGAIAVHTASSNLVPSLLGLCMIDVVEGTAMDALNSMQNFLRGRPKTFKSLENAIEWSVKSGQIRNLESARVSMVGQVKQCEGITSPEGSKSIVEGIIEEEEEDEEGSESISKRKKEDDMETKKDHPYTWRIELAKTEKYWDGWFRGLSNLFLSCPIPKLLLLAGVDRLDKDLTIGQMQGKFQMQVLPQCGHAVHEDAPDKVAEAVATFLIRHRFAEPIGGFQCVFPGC
The following applies: read-out: PME-1 IC50; cited from earlier work.

In assay [3] the test system is other SHs in human cell lysates. The assay is described as follows: Gel-based competitive ABPP, other SHs in human cell proteomes/lysates. The following applies: human cell proteomes. The assay is classed as biochemical.
The target of assay [4] is T2, PME-1 (Mus musculus, UniProt Q8BVQ5).
T2 sequence (Q8BVQ5 1-386): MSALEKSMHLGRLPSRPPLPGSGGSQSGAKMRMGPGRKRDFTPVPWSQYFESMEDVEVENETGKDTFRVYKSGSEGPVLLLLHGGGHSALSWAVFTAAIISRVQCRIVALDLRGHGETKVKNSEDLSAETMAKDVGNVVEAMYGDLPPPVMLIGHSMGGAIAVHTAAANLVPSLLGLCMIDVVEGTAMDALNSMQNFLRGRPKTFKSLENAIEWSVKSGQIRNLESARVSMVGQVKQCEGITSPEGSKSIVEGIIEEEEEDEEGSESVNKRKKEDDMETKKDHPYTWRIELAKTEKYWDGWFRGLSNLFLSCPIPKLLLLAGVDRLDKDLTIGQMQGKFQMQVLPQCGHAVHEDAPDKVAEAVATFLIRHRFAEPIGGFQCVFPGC
The assay is described as follows: Gel-based competitive ABPP with FP-Rh, PME-1 in mouse brain soluble proteome. Format: biochemical. The procedure, abridged: (§2)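 Soluble proteomes diluted to 1 mg/mL in PBS (pH 7.5) and preincubated with compound or DMSO for 30 min at 25 °C. FP-rhodamine then added (2 μM final) for 45 min. Reactions quenched with reducing SDS loading buffer, separated by 10% SDS-PAGE, and serine hydrolase activity read by in-gel fluorescence scanning.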

Assay [5] concerns other SHs. The assay is classed as biochemical, mouse. The settings on record: Off-targets are defined as SHs with >50% inhibition at 50 μM; Table 1 series. In short, it runs like this:
as §2

Assay [6] concerns the target T1, PME-1. The assay is described as follows: PME-1 IC50 by gel-based competitive ABPP in soluble proteomes. The following applies: Table 2 series. The assay is classed as biochemical.
The next assay relates to PP2A methylation state. Nature of the assay: PP2A methylation state in HEK 293T cells stably overexpressing PME-1. The assay is classed as cell-based, human. The settings on record: 20 μM, 1 h. In short, it runs like this: as §1
The test system of assay [7] is 35 other SHs detected in HEK 293T cells. Nature of the assay: In situ competitive SILAC-ABPP. Format: cell-based, human. The following applies: 20 μM, 1 h. The procedure, abridged: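 HEK 293T cells SILAC-labelled with light or heavy Lys/Arg. Light cells given compound and heavy cells DMSO, 1 h at 37 °C. Soluble and membrane proteomes (0.5 mg each) mixed 1:1 and labelled with FP-biotin (5 μM, 1 h, 25 °C). Streptavidin enrichment, on-bead trypsin digestion, then MudPIT LC-MS/MS. Light/heavy ratios taken for SHs with ≥2 quantifiable peptides, normalised to a DMSO/DMSO control.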

In assay [8] the target is T3, PME-1 (Homo sapiens, UniProt Q9Y570).
T3 sequence (Q9Y570 1-386): T2 sequence (Q8BVQ5 1-386) with T42S, G114S, S123P, V150I, A167S, A168S, V268I, N269S
Nature of the assay: In situ competitive SILAC-ABPP. The assay is classed as cell-based. The following applies: HEK 293T cells, 20 μM, 1 h.

The target of a further assay is T4, Purified wild-type PME-1 (Homo sapiens, UniProt Q9Y570).
T4 sequence (Q9Y570 1-386): T2 sequence (Q8BVQ5 1-386) with T42S, G114S, S123P, V150I, A167S, A168S, V268I, N269S
Nature of the assay: Reversibility of PME-1 inhibition. Format: biochemical. The settings on record: PME-1 500 nM, compound 50 μM.

Assay [9] concerns other SHs. Nature of the assay: In situ gel-based competitive ABPP, other SHs in HEK 293T cells. Format: cell-based, human. The following applies: up to 100 μM compound, 1 h. In short, it runs like this: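 HEK 293T cells treated in culture with a concentration range of compound or DMSO for 1 h at 37 °C, then harvested and sonicated in PBS (pH 7.5). Soluble fraction (64,000g supernatant) diluted to 1 mg/mL and labelled with FP-rhodamine (2 μM, 45 min, 25 °C). Resolved by 10% SDS-PAGE and read by in-gel fluorescence scanning.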

The test system of assay [10] is CA-Rh or SE-Rh-labeled proteins. Nature of the assay: CA-Rh / SE-Rh probe labeling of soluble proteomes from treated HEK 293T cells. The assay is classed as cell-based, human. The following applies: 100 μM, relative to DMSO-treated samples. In short, it runs like this: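 Compound or DMSO added to the culture medium of HEK 293T cells at 37 °C. Cells washed, scraped, pelleted, and sonicated in ice-cold PBS (pH 7.5). Soluble fraction isolated at 64,000g for 45 min at 4 °C and diluted to 1 mg/mL. Labelled with CA-rhodamine or SE-rhodamine (5 μM, 1 h, 25 °C), resolved by reducing 10% SDS-PAGE, and scanned for in-gel fluorescence.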

Where a chain is given by its changes, count along the chain named.

On to `COC(=O)N1C(=O)[C@](c2ccccc2)(C2CCCC2)N1C(=O)OC` (stereo in doubt) [Cmpd 1, reference compound], for which the “Effect on the demethylated form of PP2A” value in assay [1] (500 nM) is “decreased the demethylated form of PP2A”. In addition, at PME-1 [2], the IC50 (as a rule, the concentration at which inhibition is half-maximal) was around 10 nM.

On to `CS(=O)(=O)/C(C#N)=C/c1cccn1S(=O)(=O)c1ccccc1` [Cmpd 2], for which the “Cross-reactivity with additional SHs” value in [3] was “acyl-peptide hydrolase (APEH) and an unidentified 30 kDa SH”.

On to `CS(=O)(=O)C(C#N)Cc1cccn1S(=O)(=O)c1ccccc1` (centres unmarked) [Cmpd 3, 2-(methylsulfonyl)-3-(1-(phenylsulfonyl)-1H-pyrrol-2-yl)propanenitrile], for which the “PME-1 activity (in words)” value at PME-1 [4] was “inactive”.

Turning to `CS(=O)(=O)/C(=C/c1cccn1S(=O)(=O)c1ccccc1)CN` [Cmpd 4, (E)-2-(methylsulfonyl)-3-(1-(phenylsulfonyl)-1H-pyrrol-2-yl)prop-2-en-1-amine], the “PME-1 activity (in words)” value on PME-1 [4] is “inactive”.

Regarding `CS(=O)(=O)/C(C#N)=C/c1ccc[nH]1` [Cmpd 7, (E)-2-(methylsulfonyl)-3-(1H-pyrrol-2-yl)acrylonitrile], the “PME-1 activity (in words)” value on PME-1 [4] is “inactive”.

Take `CS(=O)(=O)/C(C#N)=C/c1ccccc1` [Cmpd 8, (E)-2-(methylsulfonyl)-3-phenylacrylonitrile]: at PME-1 [4], the “PME-1 activity (in words)” value is “inactive”.

As for `CS(=O)(=O)/C(C#N)=C/c1ccc([N+](=O)[O-])cc1` [Cmpd 9, (E)-2-(methylsulfonyl)-3-(4-nitrophenyl)acrylonitrile], on PME-1 [4], the “PME-1 activity (in words)” value is “inactive”.

For the compound `CS(=O)(=O)C(=Cc1cccn1S(=O)(=O)c1ccccc1)S(C)(=O)=O` [Cmpd 16, 2-(2,2-bis(methylsulfonyl)vinyl)-1-(phenylsulfonyl)-1H-pyrrole], the “PME-1 activity (in words)” value at PME-1 [4] is “did not inhibit PME-1”.

In the case of `N#CC(C#N)=Cc1cccn1S(=O)(=O)c1ccccc1` [Cmpd 17, 2-((1-(phenylsulfonyl)-1H-pyrrol-2-yl)methylene)malononitrile], the Off-targets result in the assay with other SHs [5] is recorded as “increased activity against a 40 kDa SH”. Also, the “PME-1 activity (in words)” value on PME-1 [4] is given as “two-fold less potent”.

On to `CS(=O)(=O)/C(C#N)=C/c1cccn1S(=O)(=O)c1c(F)c(F)c(F)c(F)c1F` [Cmpd 22, (E)-2-(methylsulfonyl)-3-(1-((perfluorophenyl)sulfonyl)-1H-pyrrol-2-yl)acrylonitrile], for which, at PME-1 [6], the “PME-1 activity (in words)” value was “no activity”.

Regarding `N#C/C(=C\c1cccn1S(=O)(=O)c1cccc(C#N)c1)S(=O)(=O)c1ccc(F)cc1` [Cmpd 27, (E)-3-(2-(2-cyano-2-(4-fluorophenylsulfonyl)vinyl)-1H-pyrrol-1-ylsulfonyl)benzonitrile], the “Effect on the methylated form of PP2A” value in the assay on PP2A methylation state was “significantly increased”.

Take `N#C/C(=C\c1cccn1S(=O)(=O)c1cccc([N+](=O)[O-])c1)S(=O)(=O)c1ccc(F)cc1` [Cmpd 28, (E)-2-(4-fluorophenylsulfonyl)-3-(1-(3-nitrophenylsulfonyl)-1H-pyrrol-2-yl)acrylonitrile]: the “Activity against other SHs (SILAC-ABPP)” value in [7] is recorded as “no activity”. For the same compound, the “in situ inhibition of PME-1 (SILAC-ABPP)” value at PME-1 [8] is “complete in situ inhibition”. Moreover, the “Recovery of enzyme activity after gel filtration” value at Purified wild-type PME-1 is recorded as “not observed”. The “Effect on the demethylated form of PP2A” value in assay [1] (20 μM) is listed as “decreased the demethylated form of PP2A”. Moreover, the “Cross-reactivity with other SHs in situ” value in the assay on other SHs [9] is “without any observed cross-reactivity”. Moreover, the “Change of intensity of CA-Rh or SE-Rh-labeled proteins” value in assay [10] is on record as “did not alter the intensity”. For the same compound, the “Effect on the methylated form of PP2A” value in the assay on PP2A methylation state is “significantly increased”.
